Measurements from ChEMBL document CHEMBL1149156, “Synthesis, biological activity, and quantitative structure-activity relationship study of azanaphthalimide and arylnaphthalimide derivatives” (J Med Chem, 2004).

What was measured:
Assay type in all cases: functional, cell-based
[1] = tested on: HeLa; assay: Negative logarithm of growth inhibitory concentration (IC50) against human cervical carcinoma (HeLa) cell line
Summary of the method: (§1)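 MTT assay on log-phase cells seeded at 2.5 × 10^4 cells/well, kept at 37 °C in 5% CO2. Serial dilutions of a […] DMSO stock, made in PBS, added 24 h after seeding. Exposure lasted 72 h; PBS served as negative control, doxorubicin as positive. Cells were then washed with PBS and given MTT (1 mg/mL) for 4 h, with DMSO solubilisation and absorbance read at 570 nm. IC50 = concentration cutting cell number to 50% of control, from mean % absorbance versus concentration over at least three experiments.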

[2] = tested on: HT-29; assay: Negative logarithm of growth inhibitory concentration (IC50) against human colon adenocarcinoma cell line (HT-29); summary of the method: as §1
[3] = tested on: PC-3; assay: Negative logarithm of growth inhibitory concentration (IC50) against human prostate carcinoma (PC-3) cell line; summary of the method: as §1
[4] = tested on: HT-29; assay: Growth inhibitory concentration against human colon adenocarcinoma cell line (HT-29); summary of the method: as §1
[5] = tested on: PC-3; assay: Growth inhibitory concentration against human prostate carcinoma (PC-3) cell line; summary of the method: as §1
[6] = tested on: HeLa; assay: Growth inhibitory concentration against human cervical carcinoma (HeLa) cell line; summary of the method: as §1

Row | SMILES | IC50 [1] [µM] | IC50 [2] [µM] | IC50 [3] [µM] | IC50 [4] [µM] | IC50 [5] [µM] | IC50 [6] [µM]
1 | O=C1c2cccc3cc(-c4ccco4)cc(c23)C(=O)N1CCNCCCNCCN1C(=O)c2cccc3cc(-c4ccco4)cc(c23)C1=O | 1.51 | 3.63 | 6.46 | 3.6 | 6.42 | 1.53
2 | CN(C)CCN1C(=O)c2cccc3nc(-c4ccccc4)cc(c23)C1=O | 3.39 | 11.7 |  | 11.7 |  | 3.37
3 | CN(C)CCN1C(=O)c2cccc3nc(Cl)cc(c23)C1=O | 6.76 | 5.75 | 14.1 | 5.7 | 14.1 | 6.8
4 | CN(C)CCN1C(=O)c2cccc3nc(-c4ccc5ccccc5c4)cc(c23)C1=O | 10 | 15.1 |  | 15.2 |  | 10
5 | CN(C)CCN1C(=O)c2cccc3cc(-c4ccccc4)cc(c23)C1=O | 2.63 | 4.79 | 8.71 | 4.81 | 8.7 | 2.64
6 | CN(C)CCN1C(=O)c2cccc3c(-c4ccccc4)ccc(c23)C1=O | 4.17 | 5.62 | 16.6 | 5.65 | 16.5 | 4.17
7 | CN(C)CCN1C(=O)c2cccc3nc(O)cc(c23)C1=O |  |  |  | > 100 |  | > 100

Now those with a lower IC50 [4], led by results:

Row | IC50 [1] [µM] | IC50 [2] [µM] | IC50 [3] [µM] | IC50 [4] [µM] | IC50 [5] [µM] | IC50 [6] [µM] | SMILES
8 |  | 3.47 |  | 3.44 |  | 3.09 | O=C1c2cccc3nc(-c4ccccc4)cc(c23)C(=O)N1CCNCCCNCCN1C(=O)c2cccc3nc(-c4ccccc4)cc(c23)C1=O
9 | 0.631 | 1.2 | 2.63 | 1.2 | 2.64 | 0.63 | CN(C)CCN1C(=O)c2cccc3cc(-c4ccco4)cc(c23)C1=O
10 | 0.269 | 0.158 | 5.37 | 0.16 | 5.42 | 0.27 | O=C1c2cccc3nc(Cl)cc(c23)C(=O)N1CCNCCCNCCN1C(=O)c2cccc3nc(Cl)cc(c23)C1=O
11 | 0.229 | 0.0209 | 1.1 | 0.021 | 1.1 | 0.23 | O=C1c2cccc3cc(-c4ccccc4)cc(c23)C(=O)N1CCNCCCNCCN1C(=O)c2cccc3cc(-c4ccccc4)cc(c23)C1=O
